Assay [1] deals with Klebsiella pneumoniae. The assay can be described thus: Antimicrobial activity against carbapenem-resistant KPC-2 producing Klebsiella pneumoniae 531 transformant by agar dilution method. It is filed as functional. In general terms: In agar dilution the substance is mixed into plates at graded concentrations.
In assay [2] the test system is Klebsiella pneumoniae. The assay can be described thus: Antimicrobial activity against carbapenem-resistant KPC-2 producing Klebsiella pneumoniae 365 transformant by agar dilution method. It counts as functional.
In assay [3] the test system is Klebsiella pneumoniae. The assay is described as follows: Antimicrobial activity against carbapenem-resistant KPC-2 producing Klebsiella pneumoniae 526 transformant by agar dilution method. It is filed as functional.
Assay [4] has as its system Klebsiella pneumoniae. The assay can be described thus: Antimicrobial activity against carbapenem-resistant KPC-2 producing Klebsiella pneumoniae 523 ST 340 expressing beta-lactamase TEM-1, SHV-11 and OXA-2 by agar dilution method. It is filed as functional.
Assay [5] deals with Klebsiella pneumoniae. The assay can be described thus: Antimicrobial activity against carbapenem-resistant KPC-2 producing Klebsiella pneumoniae 475 ST 277 expressing beta-lactamase SHV-27, CTX-M-15 and OXA-4 by agar dilution method. It counts as functional.
In assay [6] the test system is Klebsiella pneumoniae. The assay is described as follows: Antimicrobial activity against carbapenem-resistant KPC-2 producing Klebsiella pneumoniae 525 transformant by agar dilution method. It counts as functional.
Assay [7] relates to Klebsiella pneumoniae. The assay can be described thus: Antimicrobial activity against carbapenem-resistant KPC-2 producing Klebsiella pneumoniae 475 transformant by agar dilution method. It counts as functional.
Assay [8] relates to Klebsiella pneumoniae. The assay is described as follows: Antimicrobial activity against carbapenem-resistant KPC-2 producing Klebsiella pneumoniae 469 ST 277 expressing beta-lactamase SHV-27, CTX-M-15 and OXA-4 by agar dilution method. It counts as functional.
For assay [9], the system named is Klebsiella pneumoniae. The assay can be described thus: Antimicrobial activity against carbapenem-resistant KPC-2 producing Klebsiella pneumoniae 525 ST 376 expressing beta-lactamase SHV-1 by agar dilution method. It is filed as functional.
Assay [10] relates to Klebsiella pneumoniae. The assay is described as follows: Antimicrobial activity against KPC-3 producing Klebsiella pneumoniae 549 ST 327 expressing beta-lactamase TEM-1 and CTX-M-2 by agar dilution method. It counts as functional.
Assay [11] concerns Klebsiella pneumoniae. The assay is described as follows: Antimicrobial activity against carbapenem-resistant KPC-2 producing Klebsiella pneumoniae 469 transformant by agar dilution method. It is filed as functional.
Assay [12] deals with Klebsiella pneumoniae. The assay is described as follows: Antimicrobial activity against KPC-3 producing Klebsiella pneumoniae 557 transformant by agar dilution method. It counts as functional.
In assay [13] the test system is Klebsiella pneumoniae. The assay is described as follows: Antimicrobial activity against carbapenem-resistant KPC-2 producing Klebsiella pneumoniae 523 transformant by agar dilution method. It counts as functional.
Assay [14] relates to Klebsiella pneumoniae. The assay can be described thus: Antimicrobial activity against KPC-3 producing Klebsiella pneumoniae 557 ST 258 expressing beta-lactamase TEM-1 by agar dilution method.
The test system of assay [15] is Escherichia coli. The assay can be described thus: Antimicrobial activity against Escherichia coli Genehogs by agar dilution method. It counts as functional. The method, boiled down: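 Carbapenem MICs by agar dilution, interpreted per CLSI. FDA Enterobacteriaceae breakpoints applied: susceptible ≤2 μg/ml, intermediate 4 μg/ml, resistant ≥8 μg/ml. Transformants were made in recipient E. coli GeneHogs with purified plasmid DNA.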

Assay [16] relates to Klebsiella pneumoniae. The assay can be described thus: Antimicrobial activity against carbapenem-resistant KPC-2 producing Klebsiella pneumoniae 365 ST 376 expressing beta-lactamase SHV-1, CTX-M-15 and OXA-4 by agar dilution method.
The subject of assay [17] is Klebsiella pneumoniae. The assay can be described thus: Antimicrobial activity against carbapenem-resistant KPC-2 producing Klebsiella pneumoniae 588 ST 340 expressing beta-lactamase TEM-1 and SHV-11 by agar dilution method. It counts as functional.
In assay [18] the test system is Klebsiella pneumoniae. The assay is described as follows: Antimicrobial activity against carbapenem-resistant KPC-2 producing Klebsiella pneumoniae 526 ST 376 expressing beta-lactamase SHV-1 by agar dilution method. It is filed as functional.
Assay [19] concerns Klebsiella pneumoniae. The assay is described as follows: Antimicrobial activity against KPC-3 producing Klebsiella pneumoniae 549 transformant by agar dilution method. It counts as functional.
Assay [20] concerns Klebsiella pneumoniae. The assay can be described thus: Antimicrobial activity against carbapenem-resistant KPC-2 producing Klebsiella pneumoniae 531 ST 376 expressing beta-lactamase SHV-1 by agar dilution method. It counts as functional.
Assay [21] deals with Klebsiella pneumoniae. The assay can be described thus: Antimicrobial activity against carbapenem-resistant KPC-2 producing Klebsiella pneumoniae 588 transformant by agar dilution method. It is filed as functional.

≈ marks a conversion by molar mass, not a printed value.

One may read the MIC as the smallest concentration in the dilution series that meets the test's criterion for growth inhibition. A higher MIC goes with a need for much substance.

For the compound `C[C@H]1[C@H](NC(=O)/C(=N\OC(C)(C)C(=O)O)c2csc(N)n2)C(=O)N1S(=O)(=O)O` [AZTREONAM], the MIC was 64 µg/mL (≈ 147 µM) in assay [1]; greater than 64 µg/mL in assay [2]; greater than 64 µg/mL in assay [3]; greater than 64 µg/mL in assay [4]; greater than 64 µg/mL in assay [5]; greater than 64 µg/mL in assay [6]. The MIC in assay [7] was 32 µg/mL (≈ 73.5 µM); in assay [8] it was greater than 64 µg/mL; in [9], greater than 64 µg/mL; in assay [10], greater than 64 µg/mL; in assay [11], 32 µg/mL (≈ 73.5 µM); in assay [12] it was greater than 64 µg/mL. Further, the MIC in [13] was greater than 64 µg/mL; in assay [14] it was greater than 64 µg/mL; in [15], less than 1 µg/mL; in [16] it was greater than 64 µg/mL; in assay [17], greater than 64 µg/mL; in assay [18] it was greater than 64 µg/mL. Besides, the MIC in assay [19], in [20] and in [21] was greater than 64 µg/mL throughout.

With `C[C@@H](O)[C@H]1C(=O)N2C(C(=O)O)=C(S[C@@H]3CN[C@H](C(=O)Nc4cccc(C(=O)O)c4)C3)[C@H](C)[C@H]12`, the MIC in assay [1] amounted to 2 µg/mL (≈ 4.21 µM); in assay [2] it was 8 µg/mL (≈ 16.8 µM); in assay [3] it was 8 µg/mL (≈ 16.8 µM); in assay [4], 64 µg/mL (≈ 135 µM); in assay [5], 128 µg/mL (≈ 269 µM); in [6], 4 µg/mL (≈ 8.41 µM). The MIC in assay [7] came out at 8 µg/mL (≈ 16.8 µM); in assay [8], 64 µg/mL (≈ 135 µM); in [9], 128 µg/mL (≈ 269 µM); in assay [10], 32 µg/mL (≈ 67.3 µM); in assay [11], 4 µg/mL (≈ 8.41 µM); in assay [12], 4 µg/mL (≈ 8.41 µM). Further, the MIC worked out at 8 µg/mL (≈ 16.8 µM) in assay [13]; 256 µg/mL (≈ 538 µM) in assay [14]; 0.012 µg/mL (≈ 0.0252 µM) in assay [15]; 64 µg/mL (≈ 135 µM) in assay [16]; 128 µg/mL (≈ 269 µM) in assay [17]; 64 µg/mL (≈ 135 µM) in assay [18]. Further, the minimal inhibitory concentration (MIC) in assay [19] came to 4 µg/mL (≈ 8.41 µM); in assay [20], 128 µg/mL (≈ 269 µM); in assay [21] it was 8 µg/mL (≈ 16.8 µM).

With `CO/N=C(\C(=O)N[C@@H]1C(=O)N2C(C(=O)O)=C(CSc3nc(=O)c(O)nn3C)CS[C@H]12)c1csc(N)n1` [CEFTRIAXONE], the MIC in assay [1] was found to be 16 µg/mL (≈ 28.9 µM); in [3], 32 µg/mL (≈ 57.7 µM); in assay [4], 16 µg/mL (≈ 28.9 µM); in assay [5], 16 µg/mL (≈ 28.9 µM); in [6], 8 µg/mL (≈ 14.4 µM); in assay [7] it was 32 µg/mL (≈ 57.7 µM). The MIC in [8] was greater than 64 µg/mL; in assay [9], greater than 64 µg/mL; in [10] it was greater than 64 µg/mL; in [11], greater than 64 µg/mL; in assay [12], 32 µg/mL (≈ 57.7 µM); in [13], 32 µg/mL (≈ 57.7 µM). Also, the MIC in [14] was greater than 64 µg/mL; in assay [15], less than 1 µg/mL; in [16] it was greater than 64 µg/mL; in assay [17] it was greater than 64 µg/mL; in assay [18] it was greater than 64 µg/mL; in assay [19], 32 µg/mL (≈ 57.7 µM). Moreover, the figures for the MIC in assay [20] and in assay [21] were greater than 64 µg/mL and 32 µg/mL (≈ 57.7 µM), respectively.

Turning to `C[C@H]1COc2c(N3CCN(C)CC3)c(F)cc3c(=O)c(C(=O)O)cn1c23.C[C@H]1COc2c(N3CCN(C)CC3)c(F)cc3c(=O)c(C(=O)O)cn1c23.O` [LEVOFLOXACIN], the MIC was less than 0.25 µg/mL in [1]; less than 0.12 µg/mL in assay [2]; less than 0.12 µg/mL in [3]; greater than 8 µg/mL in [4]; less than 0.25 µg/mL in [6]; less than 0.12 µg/mL in assay [7]. In addition, the MIC was less than 0.25 µg/mL in [8]; greater than 8 µg/mL in assay [9]; greater than 8 µg/mL in assay [10]; less than 0.25 µg/mL in assay [11]; less than 0.25 µg/mL in assay [12]; 0.25 µg/mL in [13]. The minimal inhibitory concentration (MIC) in assay [14] was greater than 8 µg/mL; in [15], 0.006 µg/mL; in assay [16], greater than 8 µg/mL; in assay [17], greater than 8 µg/mL; in assay [18], greater than 8 µg/mL; in assay [19], less than 0.25 µg/mL. Besides, the figures for the MIC in assay [20] and in [21] were greater than 8 µg/mL and less than 0.12 µg/mL, respectively.

On to `NCC[C@H](O)C(=O)N[C@@H]1C[C@H](N)[C@@H](O[C@H]2O[C@H](CN)[C@@H](O)[C@H](O)[C@H]2O)[C@H](O)[C@H]1O[C@H]1O[C@H](CO)[C@@H](O)[C@H](N)[C@H]1O` [AMIKACIN], for which the MIC is 16 µg/mL (≈ 27.3 µM) in [1]; less than 2 µg/mL in assay [2]; 8 µg/mL (≈ 13.7 µM) in assay [3]; 16 µg/mL (≈ 27.3 µM) in assay [4]; less than 2 µg/mL in assay [5]; 16 µg/mL (≈ 27.3 µM) in assay [6]. In addition, the MIC in assay [7] was 8 µg/mL (≈ 13.7 µM); in assay [8], 4 µg/mL (≈ 6.83 µM); in assay [9], 8 µg/mL (≈ 13.7 µM); in assay [10], less than 2 µg/mL; in [11], 16 µg/mL (≈ 27.3 µM); in [12] it was less than 2 µg/mL. In addition, the MIC was greater than 64 µg/mL in assay [13]; 32 µg/mL (≈ 54.6 µM) in assay [14]; less than 2 µg/mL in [15]; 4 µg/mL (≈ 6.83 µM) in assay [16]; 32 µg/mL (≈ 54.6 µM) in assay [17]; 4 µg/mL (≈ 6.83 µM) in assay [18]. The MIC in assay [20] turned out to be 8 µg/mL (≈ 13.7 µM); in assay [21], 32 µg/mL (≈ 54.6 µM).

These data come from ChEMBL document CHEMBL1275589, “Molecular epidemiology, sequence types, and plasmid analyses of KPC-producing Klebsiella pneumoniae strains in Israel” (2010).
